From ChEMBL document CHEMBL4004828, “Synthesis and biological evaluation of fluorinated N-benzoyl and N-phenylacetoyl derivatives of 3-(4-aminophenyl)-coumarin-7-O-sulfamate as steroid sulfatase inhibitors” (Eur J Med Chem, 2017) come the findings set out here.

pIC50: −log10 of the molar value.

In one experiment the target is T1, Steryl-sulfatase (Homo sapiens, UniProt P08842).
T1 sequence (P08842 whole entry): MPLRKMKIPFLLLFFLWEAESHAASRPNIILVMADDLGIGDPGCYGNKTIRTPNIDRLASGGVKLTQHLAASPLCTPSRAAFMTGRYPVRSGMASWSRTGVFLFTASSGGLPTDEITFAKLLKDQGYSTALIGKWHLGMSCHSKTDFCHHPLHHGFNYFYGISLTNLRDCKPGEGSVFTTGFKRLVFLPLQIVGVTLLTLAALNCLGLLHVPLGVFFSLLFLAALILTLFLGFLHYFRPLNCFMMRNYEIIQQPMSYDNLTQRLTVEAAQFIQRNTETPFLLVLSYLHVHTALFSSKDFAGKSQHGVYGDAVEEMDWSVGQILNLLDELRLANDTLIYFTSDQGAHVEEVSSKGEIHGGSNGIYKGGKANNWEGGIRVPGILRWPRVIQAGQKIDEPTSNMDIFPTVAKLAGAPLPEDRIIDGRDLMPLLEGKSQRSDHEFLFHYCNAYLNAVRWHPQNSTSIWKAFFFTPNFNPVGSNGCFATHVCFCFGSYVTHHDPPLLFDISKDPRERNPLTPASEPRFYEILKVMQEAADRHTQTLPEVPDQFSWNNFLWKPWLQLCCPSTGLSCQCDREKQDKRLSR
Briefly: Inhibition of human placenta steroid sulfatase using p-nitrophenyl sulfate as substrate after 15 mins. An outline of the steps: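 STS extracted from human placenta, purified to homogeneity by multi-step chromatography; 5 U enzyme in 20 mM Tris–HCl pH 7.4 with 3 mM p-nitrophenyl sulfate and inhibitor 0.01–100 µM, 37 °C for 15 min. Stopped with 1 M NaOH; released p-nitrophenol read at 405 nm. Triplicate measurements; IC50 calculated.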

A further experiment concerns T47D. Kind of experiment: Cytotoxicity against human T47D cells assessed as growth inhibition after 120 hrs by MTT assay. Format: functional. Put shortly: (§1)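 Cells grown in phenol red-free high-glucose DMEM with 10% FBS, penicillin (62.6 µg/mL) and streptomycin (40 µg/mL) at 37 °C, 10% CO2, screened for Mycoplasma. Exponentially growing cells exposed to test agents for 120 h; viability read by MTT assay; GI50 derived.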

In the next experiment the test system is SK-BR-3. Kind of experiment: Cytotoxicity against human SKBR3 cells assessed as growth inhibition after 120 hrs by MTT assay. Format: functional. As to conditions: SK-BR-3, 120 h. Put shortly:
as §1

For a further experiment, the system named is MDA-MB-231. Briefly: Cytotoxicity against human MDA-MB-231 cells assessed as growth inhibition after 120 hrs by MTT assay. Format: functional. As to conditions: MDA-MB-231, 120 h. An outline of the steps:
as §1

The subject of the next experiment is MCF7. Kind of experiment: Cytotoxicity against human MCF7 cells assessed as growth inhibition after 120 hrs by MTT assay. As to conditions: MCF7, 120 h. Format: functional. Put shortly: as §1

On Steryl-sulfatase, `NS(=O)(=O)Oc1ccc2cc(-c3ccc(NC(=O)c4ccc(F)cc4)cc3)c(=O)oc2c1` showed a pIC50 of 6.68. Besides, the GI50 in the experiment with T47D, with SK-BR-3, in the experiment on MDA-MB-231 and in the experiment with MCF7 was over 100 µM each time.
Molecule `NS(=O)(=O)Oc1ccc2cc(-c3ccc([N+](=O)[O-])cc3)c(=O)oc2c1` gave a pIC50 against Steryl-sulfatase of 6.54.
On the same count and under the same terms, the figure for `NS(=O)(=O)Oc1ccc2cc(-c3ccc(NC(=O)Cc4ccccc4)cc3)c(=O)oc2c1` is 6.59.
As to `NS(=O)(=O)Oc1ccc2cc(-c3cc(F)c(F)c(F)c3)c(=O)oc2c1`, the pIC50 against Steryl-sulfatase was 6.54. In addition, the GI50 was 30.7 µM in the experiment on T47D, 61.3 µM with SK-BR-3, 56.3 µM with MDA-MB-231 and 32.6 µM with MCF7.
In the case of `NS(=O)(=O)Oc1ccc2cc(-c3ccc(NC(=O)Cc4cc(F)c(F)c(F)c4)cc3)c(=O)oc2c1`, the pIC50 at Steryl-sulfatase is 6.52. Besides, the GI50 in the experiment with T47D turned out to be 13.7 µM; with SK-BR-3, 36.1 µM; with MDA-MB-231, 11.7 µM; in the experiment on MCF7, 31.3 µM.
At Steryl-sulfatase, `NS(=O)(=O)Oc1ccc2cc(-c3ccc(NC(=O)c4c(F)c(F)c(F)c(F)c4F)cc3)c(=O)oc2c1` had a pIC50 of 6.64.
The molecule `NS(=O)(=O)Oc1ccc2cc(-c3ccc(NC(=O)Cc4c(F)c(F)c(F)c(F)c4F)cc3)c(=O)oc2c1` had a pIC50 against Steryl-sulfatase of 6.47.
With `CC/C(=C(\c1ccccc1)c1ccc(OCCN(C)C)cc1)c1ccccc1` [TAMOXIFEN], the GI50 in the experiment on T47D stood at 10.6 µM; with SK-BR-3 it was 12.5 µM; in the experiment with MDA-MB-231 it was 15.1 µM; in the experiment with MCF7, 6.8 µM.
At Steryl-sulfatase, `NS(=O)(=O)Oc1ccc2cc(-c3ccc(NC(=O)Cc4ccc(F)c(F)c4)cc3)c(=O)oc2c1` gave a pIC50 of 6.44.
On the same count and under the same terms, the figure for `NS(=O)(=O)Oc1ccc2cc(-c3ccc(NC(=O)c4ccccc4)cc3)c(=O)oc2c1` is 6.31.
As for `NS(=O)(=O)Oc1ccc2cc(-c3ccc(NC(=O)c4ccc(F)c(F)c4)cc3)c(=O)oc2c1`, the pIC50 at Steryl-sulfatase was 6.74. In addition, the GI50 in the experiment with T47D, in the experiment on SK-BR-3, with MDA-MB-231 and with MCF7 was over 100 µM each time.
`NS(=O)(=O)Oc1ccc2cc(-c3ccc(F)c(F)c3)c(=O)oc2c1`: the pIC50 against Steryl-sulfatase is 6.55. The GI50 with T47D is 43 µM; in the experiment on SK-BR-3, over 100 µM; in the experiment on MDA-MB-231, 61.5 µM; in the experiment on MCF7, 30 µM.
`NS(=O)(=O)Oc1ccc2cc(-c3ccc(NC(=O)Cc4ccc(F)c(C(F)(F)F)c4)cc3)c(=O)oc2c1` had a pIC50 against Steryl-sulfatase of 6.42.
At Steryl-sulfatase, `NS(=O)(=O)Oc1ccc2ccc(=O)oc2c1` gave a pIC50 of 5.86. Also, the GI50 with T47D, in the experiment on SK-BR-3, with MDA-MB-231 and in the experiment with MCF7 was over 100 µM each time.
For `NS(=O)(=O)Oc1ccc2cc(-c3ccc(NC(=O)Cc4ccc(OC(F)(F)F)cc4)cc3)c(=O)oc2c1`, at Steryl-sulfatase, the pIC50 was 6.36.
